The target in assay [1] is T1, Bone morphogenetic protein receptor type-2 (Homo sapiens, UniProt Q13873).
T1 sequence (Q13873 whole entry): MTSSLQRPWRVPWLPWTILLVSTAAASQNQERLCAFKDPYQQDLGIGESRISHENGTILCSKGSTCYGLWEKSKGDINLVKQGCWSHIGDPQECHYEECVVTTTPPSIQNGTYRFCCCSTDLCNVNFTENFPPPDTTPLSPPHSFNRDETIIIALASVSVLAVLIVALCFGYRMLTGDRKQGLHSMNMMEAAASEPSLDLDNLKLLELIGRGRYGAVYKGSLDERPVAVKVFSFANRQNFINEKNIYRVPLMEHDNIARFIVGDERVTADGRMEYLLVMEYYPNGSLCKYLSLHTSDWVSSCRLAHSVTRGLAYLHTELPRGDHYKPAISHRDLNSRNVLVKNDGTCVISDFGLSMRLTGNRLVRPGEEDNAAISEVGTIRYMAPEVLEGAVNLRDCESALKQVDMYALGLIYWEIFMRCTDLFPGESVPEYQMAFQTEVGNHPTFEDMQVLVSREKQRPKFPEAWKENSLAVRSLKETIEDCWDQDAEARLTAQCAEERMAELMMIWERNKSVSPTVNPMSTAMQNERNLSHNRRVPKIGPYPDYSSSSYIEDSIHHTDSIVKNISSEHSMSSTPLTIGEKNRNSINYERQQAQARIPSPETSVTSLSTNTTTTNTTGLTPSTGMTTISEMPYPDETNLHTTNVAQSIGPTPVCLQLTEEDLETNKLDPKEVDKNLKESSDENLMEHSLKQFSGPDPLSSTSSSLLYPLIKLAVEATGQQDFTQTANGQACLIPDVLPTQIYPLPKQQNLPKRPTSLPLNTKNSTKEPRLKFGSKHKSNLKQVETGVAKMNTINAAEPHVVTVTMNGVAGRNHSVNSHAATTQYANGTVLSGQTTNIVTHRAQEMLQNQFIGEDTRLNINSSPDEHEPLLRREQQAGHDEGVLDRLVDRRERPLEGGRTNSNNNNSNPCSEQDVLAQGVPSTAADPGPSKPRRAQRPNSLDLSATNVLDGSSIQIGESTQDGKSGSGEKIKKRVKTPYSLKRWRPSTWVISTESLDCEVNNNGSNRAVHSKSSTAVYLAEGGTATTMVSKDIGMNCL
Kind of assay: Inhibition of BMPR2 (unknown origin) assessed as dissociation constant by ITC assay. Put shortly:
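Binding measured by isothermal titration calorimetry against the recombinant BMPR2 kinase domain. Thermodynamic binding parameters, including the dissociation constant, were derived from the titration data.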
(In general: ITC needs no label: the signal is the heat of the interaction.)

Assay [2] concerns the target T2, Mitogen-activated protein kinase 15 (Homo sapiens) (UniProt Q8TD08).
T2 sequence (whole entry): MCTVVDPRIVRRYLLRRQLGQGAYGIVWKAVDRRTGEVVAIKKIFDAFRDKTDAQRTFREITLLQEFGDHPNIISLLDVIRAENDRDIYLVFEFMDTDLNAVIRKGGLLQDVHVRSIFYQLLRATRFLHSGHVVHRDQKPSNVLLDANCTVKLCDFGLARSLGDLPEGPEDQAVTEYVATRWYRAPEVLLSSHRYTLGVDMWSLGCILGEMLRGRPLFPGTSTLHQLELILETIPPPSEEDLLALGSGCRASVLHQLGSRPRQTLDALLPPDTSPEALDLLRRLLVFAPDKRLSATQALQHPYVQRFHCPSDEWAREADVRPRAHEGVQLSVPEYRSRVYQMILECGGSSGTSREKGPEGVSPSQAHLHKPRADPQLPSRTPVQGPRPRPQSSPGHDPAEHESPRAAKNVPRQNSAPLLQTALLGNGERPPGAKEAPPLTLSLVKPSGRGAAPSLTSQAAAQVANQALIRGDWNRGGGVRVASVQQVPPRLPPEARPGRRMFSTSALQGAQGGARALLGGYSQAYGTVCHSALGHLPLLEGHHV
Kind of assay: Binding affinity to recombinant MAPK15 (unknown origin) assessed as change in melting temperature at 10 uM by DSF assay. Summed up:
(§1)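 Differential scanning fluorimetry on an in-house panel of 90 recombinant kinases. Stabilization is read as the shift in melting temperature (ΔTm) relative to ligand-free protein. Staurosporine served as the positive control, and binding was also compared against its ΔTm.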
On the technique in general: DSF heats the sample and reads unfolding from a dye or from intrinsic fluorescence.

For assay [3], the target named is Glycogen synthase kinase-3 beta (Homo sapiens, UniProt P49841). Kind of assay: Inhibition of recombinant GSK3B (unknown origin) at 10 uM by DSF assay relative to staurosporine. Put shortly:
as §1

The target in assay [4] is T2, Mitogen-activated protein kinase 15 (Homo sapiens). Kind of assay: Inhibition of recombinant MAPK15 (unknown origin) at 10 uM by DSF assay relative to staurosporine. Put shortly:
as §1

The test system of assay [5] is T3, Receptor-type tyrosine-protein kinase FLT3 (Homo sapiens), P36888 [D835V].
T3 sequence (whole entry): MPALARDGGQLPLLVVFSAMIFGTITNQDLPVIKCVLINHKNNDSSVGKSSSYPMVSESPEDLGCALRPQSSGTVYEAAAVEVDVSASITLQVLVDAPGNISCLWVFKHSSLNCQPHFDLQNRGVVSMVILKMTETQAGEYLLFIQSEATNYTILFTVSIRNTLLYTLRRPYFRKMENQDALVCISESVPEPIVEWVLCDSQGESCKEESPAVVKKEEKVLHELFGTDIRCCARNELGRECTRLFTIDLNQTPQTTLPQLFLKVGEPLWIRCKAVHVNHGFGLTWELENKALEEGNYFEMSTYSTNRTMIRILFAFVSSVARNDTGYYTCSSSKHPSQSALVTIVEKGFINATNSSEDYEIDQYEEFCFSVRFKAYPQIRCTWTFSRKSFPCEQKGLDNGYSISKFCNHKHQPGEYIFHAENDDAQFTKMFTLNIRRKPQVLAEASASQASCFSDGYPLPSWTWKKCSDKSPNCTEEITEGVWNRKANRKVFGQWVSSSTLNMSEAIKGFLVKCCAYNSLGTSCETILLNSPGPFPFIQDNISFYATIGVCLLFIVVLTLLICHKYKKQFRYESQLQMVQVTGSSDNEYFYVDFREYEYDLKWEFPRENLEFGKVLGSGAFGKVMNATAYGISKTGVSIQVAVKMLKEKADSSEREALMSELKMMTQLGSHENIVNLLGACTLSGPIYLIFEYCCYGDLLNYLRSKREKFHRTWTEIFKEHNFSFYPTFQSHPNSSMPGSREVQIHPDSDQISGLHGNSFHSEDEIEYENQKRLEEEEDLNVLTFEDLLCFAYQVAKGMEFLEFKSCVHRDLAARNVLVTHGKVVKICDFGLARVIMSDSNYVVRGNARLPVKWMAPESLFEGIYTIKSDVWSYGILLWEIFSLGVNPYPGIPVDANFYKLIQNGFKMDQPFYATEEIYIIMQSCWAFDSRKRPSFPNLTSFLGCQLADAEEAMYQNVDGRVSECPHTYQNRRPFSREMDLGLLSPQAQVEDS
Kind of assay: Inhibition of FLT3 D835V mutant (unknown origin) at 1 uM by Kinomescan assay relative to staurosporine.

Assay [6] concerns the target Mitogen-activated protein kinase 8 (Homo sapiens) (UniProt P45983). Kind of assay: Inhibition of JNK1 (unknown origin) assessed as residual activity at 1 uM by Kinomescan assay relative to staurosporine.

Chain of Mitogen-activated protein kinase 8 (Homo sapiens) (P45983 whole entry): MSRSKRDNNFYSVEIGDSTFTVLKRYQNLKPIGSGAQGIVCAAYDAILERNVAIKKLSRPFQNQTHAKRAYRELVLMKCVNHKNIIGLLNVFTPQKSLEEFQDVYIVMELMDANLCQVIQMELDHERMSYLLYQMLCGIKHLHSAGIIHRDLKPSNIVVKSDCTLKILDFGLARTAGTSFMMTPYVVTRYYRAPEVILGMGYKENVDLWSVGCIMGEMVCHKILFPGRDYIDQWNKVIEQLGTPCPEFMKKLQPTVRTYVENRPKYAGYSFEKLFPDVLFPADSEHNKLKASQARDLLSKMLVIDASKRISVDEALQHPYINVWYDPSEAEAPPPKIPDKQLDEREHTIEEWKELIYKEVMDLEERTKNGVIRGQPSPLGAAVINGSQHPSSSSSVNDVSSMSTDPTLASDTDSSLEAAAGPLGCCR
Chain of Glycogen synthase kinase-3 beta (P49841 whole entry, looked up): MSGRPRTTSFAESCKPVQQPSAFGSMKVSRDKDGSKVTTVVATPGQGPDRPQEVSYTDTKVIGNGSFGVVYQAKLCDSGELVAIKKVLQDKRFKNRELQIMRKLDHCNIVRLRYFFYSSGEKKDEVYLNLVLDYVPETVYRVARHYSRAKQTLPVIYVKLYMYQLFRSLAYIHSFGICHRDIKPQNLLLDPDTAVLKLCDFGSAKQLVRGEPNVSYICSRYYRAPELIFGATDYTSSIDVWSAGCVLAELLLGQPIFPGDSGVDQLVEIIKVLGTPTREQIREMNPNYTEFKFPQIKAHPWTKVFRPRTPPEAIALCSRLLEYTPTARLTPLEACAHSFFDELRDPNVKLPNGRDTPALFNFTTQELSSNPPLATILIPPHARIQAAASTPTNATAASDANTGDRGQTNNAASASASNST

The term Kd denotes the free concentration of one partner at which half of the binding sites on the other are occupied at equilibrium, for simple one-to-one binding. A word on the ΔTm: it is the change in melting temperature against a reference sample. The inhibition is how much of the control response was suppressed. Turning to `O=C1NCCc2ccc(cc2)Nc2nccc(n2)Nc2cc1[nH]n2`, the Kd in assay [1] was determined as 83.5 nM. Besides, in assay [2], the ΔTm amounted to 3.8 °C. In addition, the figures for the inhibition in assay [3], in assay [4] and in assay [5] were 71%, 26% and 4.5%, respectively. Besides, in assay [6], the Activity worked out at 27%.

The values are drawn from ChEMBL document CHEMBL5247671, “Design and Synthesis of Pyrazole-Based Macrocyclic Kinase Inhibitors Targeting BMPR2” (ACS Med Chem Lett, 2023).
